From ChEMBL document CHEMBL2380202, “Identification of substituted 2-thio-6-oxo-1,6-dihydropyrimidines as inhibitors of human lactate dehydrogenase” (Bioorg Med Chem Lett, 2013)
≈ marks a conversion by molar mass, not a printed value. Calls of active or inactive are those of the source. No cut-off for these calls is given here.

Columns and labels:
[1] = target: T1, Malate dehydrogenase, mitochondrial (Homo sapiens, UniProt P40926); assay: Inhibition of human recombinant carboxy-terminal his-tagged MDH-2 (20 to 338) expressed in Escherichia coli using oxaloacetic acid as substrate after 10 mins by UV endpoint analysis
T1 sequence (P40926 whole entry): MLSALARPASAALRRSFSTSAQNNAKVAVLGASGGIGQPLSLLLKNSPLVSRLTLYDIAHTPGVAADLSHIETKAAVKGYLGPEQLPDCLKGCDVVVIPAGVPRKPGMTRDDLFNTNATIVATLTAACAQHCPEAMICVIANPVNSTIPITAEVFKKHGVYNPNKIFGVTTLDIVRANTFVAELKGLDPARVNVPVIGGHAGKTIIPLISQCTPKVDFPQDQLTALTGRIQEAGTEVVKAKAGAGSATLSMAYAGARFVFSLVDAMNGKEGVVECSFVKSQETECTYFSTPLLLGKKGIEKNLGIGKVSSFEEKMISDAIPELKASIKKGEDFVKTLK
In short: (§1)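 Biochemical enzyme inhibition; reported as the arithmetic mean of 2 separate runs (n = 2).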

[2] = target: T2, Malate dehydrogenase, cytoplasmic (Homo sapiens, UniProt P40925); assay: Inhibition of human recombinant carboxy-terminal his-tagged MDH-1 (3 to 334) expressed in Escherichia coli using oxaloacetic acid as substrate after 10 mins by UV endpoint analysis; in short: as §1
T2 sequence (P40925 whole entry): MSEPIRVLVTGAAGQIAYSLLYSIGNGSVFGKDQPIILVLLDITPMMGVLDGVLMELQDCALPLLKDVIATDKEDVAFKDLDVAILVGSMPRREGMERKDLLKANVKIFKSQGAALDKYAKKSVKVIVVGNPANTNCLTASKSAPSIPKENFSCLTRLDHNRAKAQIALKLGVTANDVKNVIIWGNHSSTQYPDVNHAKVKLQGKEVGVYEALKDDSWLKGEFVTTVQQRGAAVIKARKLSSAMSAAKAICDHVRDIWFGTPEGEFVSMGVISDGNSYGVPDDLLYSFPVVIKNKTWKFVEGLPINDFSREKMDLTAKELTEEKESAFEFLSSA

[3] = Clearance in human liver microsomes at 1 uM up to 60 mins; type: ADME, Microsome
In short: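 Human liver microsome stability, single determination (n = 1); in vitro result extrapolated to in vivo clearance, classed stable below 6.2 and labile above 15.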

[4] = target: L-lactate dehydrogenase B chain (Homo sapiens, UniProt P07195); assay: Inhibition of human recombinant carboxy-terminal his-tagged LDHB (1 to 333) expressed in insect cells using pyruvate as substrate after 10 mins by UV endpoint analysis
[5] = target: T3, L-lactate dehydrogenase A chain (Homo sapiens, UniProt P00338); assay: Binding affinity to human recombinant carboxy-terminal avi-tagged LDHA (1 to 331) expressed in Escherichia coli by surface plasmon resonance analysis presence of NADH
In short: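 SPR with NADH present; twofold dilution series of analyte injections; K_D obtained by fitting kinetics or the equilibrium dose response; arithmetic mean of 2 separate runs.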

[6] = target: T3, L-lactate dehydrogenase A chain; assay: Inhibition of human recombinant carboxy-terminal his-tagged LDHA (1 to 331) expressed in Escherichia coli using pyruvate as substrate after 10 mins by UV endpoint analysis
[7] = Aqueous solubility of the compound in PBS buffer at pH 7.2 at 100 uM after 24 hrs; type: physicochemical
In short: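 Aqueous solubility estimated from a high-throughput assay; single determination (n = 1).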

[8] = target: L-lactate dehydrogenase (Homo sapiens) (UniProt V9HWB9); assay: Inhibition of LDH in human HCC1954 cells assessed as lactate accumulation up to 50 uM after 6 hrs; type: cell-based
[9] = target: T3, L-lactate dehydrogenase A chain; assay: Inhibition of human recombinant carboxy-terminal his-tagged LDHA (1 to 331) expressed in Escherichia coli using pyruvate as substrate after 10 mins by MS endpoint analysis; in short: as §1
[10] = target: T3, L-lactate dehydrogenase A chain; assay: Binding affinity to human recombinant carboxy-terminal avi-tagged LDHA (1 to 331) expressed in Escherichia coli by surface plasmon resonance analysis absence of NADH
In short: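 SPR run without NADH; analyte injected as a twofold dilution series; K_D estimated relative to a control; mean of 2 separate runs.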

Sequence of L-lactate dehydrogenase B chain (P07195 whole entry): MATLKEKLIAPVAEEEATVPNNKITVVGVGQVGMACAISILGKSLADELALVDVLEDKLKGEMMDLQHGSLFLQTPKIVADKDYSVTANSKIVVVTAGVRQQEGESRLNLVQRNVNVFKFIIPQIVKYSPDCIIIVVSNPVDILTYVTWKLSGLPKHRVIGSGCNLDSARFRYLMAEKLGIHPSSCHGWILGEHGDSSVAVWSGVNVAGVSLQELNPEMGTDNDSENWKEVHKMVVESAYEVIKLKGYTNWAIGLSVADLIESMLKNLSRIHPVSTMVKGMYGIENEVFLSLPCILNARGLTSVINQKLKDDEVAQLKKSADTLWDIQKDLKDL

SMILES | IC50 [4] [µM] | Kd [5] [µM] | IC50 [6] [µM] | also measured
COc1ccc(CNC(=O)c2cc(=O)c3c(O)cc(OCCc4ccc(NC(=O)C(=O)O)c(OC)c4)cc3o2)cc1 |  |  |  | IC50 [1]: 8.48 µM; IC50 [2]: 6.78 µM
CCC(Sc1nc(-c2cccc(OC)c2)c(C#N)c(=O)[nH]1)C(=O)Nc1ccc(S(N)(=O)=O)cc1 (racemic) | 7.7 | 8.9 | 7.4 | CLhep predicted at 1 µM [3]: 6.9 mL/min/kg
NC(=O)C(=O)O [OXAMATE] | 33.8 |  |  | 
COc1cccc(-c2nc(SCC(=O)Nc3ccc(S(N)(=O)=O)cc3)[nH]c(=O)c2C#N)c1 |  | 38.4 | 42.4 | 
CC(Sc1nc(-c2ccc(Cl)c(F)c2)c(C#N)c(=O)[nH]1)C(=O)Nc1ccc(S(N)(=O)=O)cc1 (racemic) | 2.3 | 2.9 | 0.71 | CLhep predicted at 1 µM [3]: 3.4 mL/min/kg; solubility at 24 h, 100 µM [7]: 64 µM (≈ 32.5 µg/mL); inhibition [8]: inactive
Cc1cccc(NC(=O)CSc2nc(-c3ccc(Cl)cc3)c(C#N)c(=O)[nH]2)c1C |  | 1060 | > 100 | 
COc1ccccc1NC(=O)CSc1nc(-c2ccc(Cl)cc2)c(C#N)c(=O)[nH]1 |  | 1110 | > 100 | 
CC(Sc1nc(-c2ccccc2)cc(=O)[nH]1)C(=O)Nc1ccc(S(N)(=O)=O)cc1 (racemic) |  |  | > 100 | 
N#Cc1c(-c2ccc(Cl)cc2)nc(SCC(=O)Nc2ccc(S(N)(=O)=O)cc2)[nH]c1=O |  | 6.1 | 8.8 | CLhep predicted at 1 µM [3]: 5.3 mL/min/kg; IC50 [9]: 1.9 µM; Kd [10]: 384 µM; IC50 [1]: > 10 µM; IC50 [2]: > 10 µM
CC(Sc1nc(-c2ccc(Cl)cc2)c(C#N)c(=O)[nH]1)C(=O)Nc1ccc(S(N)(=O)=O)cc1 (racemic) | 3 | 2.2 | 0.48 | CLhep predicted at 1 µM [3]: 2.6 mL/min/kg; solubility at 24 h, 100 µM [7]: 58 µM (≈ 28.4 µg/mL); inhibition [8]: inactive
N#Cc1c(-c2ccc(Cl)cc2)nc(SCC(=O)Nc2ccc(F)c(Cl)c2)[nH]c1=O | > 100 | 314 | 46.8 | 
Cc1c(Cl)cccc1NC(=O)CSc1nc(-c2ccc(Cl)cc2)c(C#N)c(=O)[nH]1 | > 100 | 462 | 50.2 | 
CC(Sc1ncc(C#N)c(=O)[nH]1)C(=O)Nc1ccc(S(N)(=O)=O)cc1 (racemic) |  |  | 12.5 | 
CC(Sc1nc(-c2ccc(Cl)c(Cl)c2)c(C#N)c(=O)[nH]1)C(=O)Nc1ccc(S(N)(=O)=O)cc1 (racemic) | 3.7 | 5.1 | 0.75 | CLhep predicted at 1 µM [3]: 2.6 mL/min/kg; solubility at 24 h, 100 µM [7]: 30 µM (≈ 15.7 µg/mL); inhibition [8]: inactive
CNS(=O)(=O)c1ccc(NC(=O)CSc2nc(-c3ccc(Cl)cc3)c(C#N)c(=O)[nH]2)cc1 | > 100 | 532 | > 100 | 
Cc1ccc(NC(=O)CSc2nc(-c3ccc(Cl)cc3)c(C#N)c(=O)[nH]2)cc1Cl |  | 466 | 27.6 | 
Cc1ccccc1NC(=O)CSc1nc(-c2ccc(Cl)cc2)c(C#N)c(=O)[nH]1 |  | 1010 | > 100 | 
N#Cc1c(-c2ccc(Cl)cc2)nc(SCC(=O)Nc2ccc(Cl)cc2)[nH]c1=O | > 100 | 570 | 55.7 | 
N#Cc1c(-c2ccccc2)nc(SCC(=O)Nc2ccc(S(N)(=O)=O)cc2)[nH]c1=O |  | 15.4 | 12.1 | 
N#Cc1c(-c2ccc(Cl)cc2)nc(SCC(=O)Nc2cccc(Cl)c2)[nH]c1=O | > 100 | 386 | 55.8 | 
COc1ccc(NC(=O)CSc2nc(-c3ccc(Cl)cc3)c(C#N)c(=O)[nH]2)cc1Cl | > 100 | 640 | 26.5 | 
CCc1ccccc1NC(=O)CSc1nc(-c2ccc(Cl)cc2)c(C#N)c(=O)[nH]1 |  | 1210 | > 100 | 
CCC(Sc1nc(-c2ccc(Cl)cc2)c(C#N)c(=O)[nH]1)C(=O)Nc1ccc(S(N)(=O)=O)cc1 (racemic) | 2.4 | 3 | 0.65 | CLhep predicted at 1 µM [3]: 2.8 mL/min/kg; solubility at 24 h, 100 µM [7]: 136 µM (≈ 68.5 µg/mL)
Cc1ccc(NC(=O)CSc2nc(-c3ccc(Cl)cc3)c(C#N)c(=O)[nH]2)cc1C | > 100 | 552 | 38.6 | 
CC(C)c1ccc(NC(=O)CSc2nc(-c3ccc(Cl)cc3)c(C#N)c(=O)[nH]2)cc1 |  | 552 | 22.6 | 
